Laboratory results published in ChEMBL document CHEMBL1158629, “Synthesis, in vitro and in vivo evaluation of [11C]MMTP: a potential PET ligand for mGluR1 receptors” (Bioorg Med Chem Lett, 2010).

What was measured:
Format in all cases: ADME, organism-based
[1] = Ratio of drug uptake in frontal cortex to cerebellum of baboon brain at 5 +/- 0.5 mCi, iv after 35 mins; settings: papio hamadryas, in vivo
How it was run: (§1)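 Fasted baboons were immobilized with ketamine (10 mg/kg, i.m.) and maintained on 1.5~2.0 % isoflurane via endotracheal tube. Core temperature was held at 37°C on a heated water blanket during PET scanning.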

[2] = Ratio of drug uptake in amygdala to cerebellum of baboon brain at 5 +/- 0.5 mCi, iv after 85 mins; settings: papio hamadryas, in vivo; how it was run: as §1
[3] = Ratio of drug uptake in putamen to cerebellum of baboon brain at 5 +/- 0.5 mCi, iv after 35 mins; settings: papio hamadryas, in vivo; how it was run: as §1
[4] = Ratio of drug uptake in hippocampus to cerebellum of baboon brain at 5 +/- 0.5 mCi, iv after 35 mins; settings: papio hamadryas, in vivo; how it was run: as §1
[5] = Metabolic stability in baboon brain assessed as compound remaining at 5 +/- 0.5 mCi, iv after 90 mins; settings: papio hamadryas, in vivo, 1.5 h
[6] = Ratio of drug uptake in putamen to cerebellum of baboon brain at 5 +/- 0.5 mCi, iv after 85 mins; settings: papio hamadryas, in vivo; how it was run: as §1
[7] = Ratio of drug uptake in amygdala to cerebellum of baboon brain at 5 +/- 0.5 mCi, iv after 35 mins; settings: papio hamadryas, in vivo; how it was run: as §1
[8] = Metabolic stability in baboon brain assessed as compound remaining at 5 +/- 0.5 mCi, iv after 30 mins; settings: papio hamadryas, in vivo, 0.5 h
[9] = Ratio of drug uptake in frontal cortex to cerebellum of baboon brain at 5 +/- 0.5 mCi, iv after 85 mins; settings: papio hamadryas, in vivo; how it was run: as §1
[10] = Ratio of drug uptake in caudate to cerebellum of baboon brain at 5 +/- 0.5 mCi, iv after 35 mins; settings: papio hamadryas, in vivo; how it was run: as §1
[11] = Ratio of drug uptake in caudate to cerebellum of baboon brain at 5 +/- 0.5 mCi, iv after 85 mins; settings: papio hamadryas, in vivo; how it was run: as §1
[12] = Ratio of drug uptake in caudate to cerebellum of baboon brain at 5 +/- 0.5 mCi, iv after 65 mins; settings: papio hamadryas, in vivo, pooled result: one value given for 5 cell lines, strains, targets or settings; how it was run: as §1
[13] = Ratio of drug uptake in hippocampus to cerebellum of baboon brain at 5 +/- 0.5 mCi, iv after 85 mins; settings: papio hamadryas, in vivo; how it was run: as §1

- Ratio [1]: 2
- Ratio [2]: 1.6
- Ratio [3]: 2
- Ratio [4]: 2
- Stability [5]: 30%
- Ratio [6]: 1.6
- Ratio [7]: 2
- Stability [8]: 45%
- Ratio [9]: 1.6
- Ratio [10]: 2
- Ratio [11]: 1.6
- Ratio [12]: 1.65
- Ratio [13]: 1.6
Compound: CN(C)c1ccnc2sc3c(=O)n(-c4ccc(O[11CH3])cc4)cnc3c12
